Experiments:
Mus musculus [1] = assay: Percent protective effect was determined in mice using 849 rads for 30 min after (po) administration of 600 mg/kg; assay type: functional
Mus musculus [2] = assay: Percent protective effect was determined in mice using 849 rads for 30 min after (ip) administration of 600 mg/kg; assay type: functional
Mus musculus [3] = assay: Percent survival was determined over a period of 30 days after intraperitoneal administration of a dose of 4.7 mg/kg in mice; assay type: functional; conditions: ip, 720 h
In short: (§1)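 Female C57 B16 mice (18-20 g), groups of 10, dosed ip in water or 10-20% aqueous ethanol (sometimes with Klucel or a Tween). Whole-body 1000-rad γ-irradiation 30 min after dosing. Survival was followed over 30 days, and animals alive beyond 30 days were counted as protected. Testing was done at Walter Reed Army Institute of Research.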

[4] = Toxic dose was determined after (ip) administration of a dose of 18.8 mg/kg in mice at 1000-rad-gamma-radiation for 30 mins; assay type: toxicity, organism-based; design: dose 18.8 mg/kg; conditions: mouse, in vivo
In short: (§2)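 Drug-toxicity deaths were counted within the radioprotection groups: 10 female C57 B16 mice, dosed by the route stated, then given whole-body 1000-rad γ-irradiation 30 min later. Deaths attributed to compound toxicity occurred before day 5 and were scored separately from the 30-day survival count.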

Mus musculus [5] = assay: Percent survival was determined over a period of 30 days after intraperitoneal administration of a dose of 18.8 mg/kg in mice; assay type: functional; conditions: ip, 720 h; in short: as §1
Mus musculus [6] = assay: Percent survival was determined over a period of 30 days after intraperitoneal administration of a dose of 9.4 mg/kg in mice; assay type: functional; conditions: ip, 720 h; in short: as §1
[7] = Toxic dose was determined after (ip) administration of a dose of 4.7 mg/kg in mice at 1000-rad-gamma-radiation for 30 mins; assay type: toxicity, organism-based; design: dose 4.7 mg/kg; conditions: mouse, in vivo; in short: as §2
Mus musculus [8] = assay: Percent survival was determined over a period of 30 days after intraperitoneal administration of a dose of 1.2 mg/kg in mice; assay type: functional; conditions: ip, 720 h; in short: as §1
Mus musculus [9] = assay: Percent survival was determined over a period of 30 days after intraperitoneal administration of a dose of 2.3 mg/kg in mice; assay type: functional; conditions: ip, 720 h; in short: as §1
Mus musculus [10] = assay: Percent survival was determined over a period of 30 days after intraperitoneal administration of a dose of 0.6 mg/kg in mice; assay type: functional; conditions: ip, 720 h; in short: as §1
[11] = Toxic dose was determined after (ip) administration of a dose of 2.3 mg/kg in mice at 1000-rad-gamma-radiation for 30 mins; assay type: toxicity, organism-based; design: dose 2.3 mg/kg; conditions: mouse, in vivo; in short: as §2
Mus musculus [12] = assay: Percent survival was determined over a period of 30 days after intraperitoneal administration of a dose of 1.17 mg/kg in mice; assay type: functional; conditions: ip, 720 h; in short: as §1
Mus musculus [13] = assay: Percent survival was determined over a period of 30 days after intraperitoneal administration of a dose of 2.34 mg/kg in mice; assay type: functional; conditions: ip, 720 h; in short: as §1
[14] = Toxic dose was determined after (ip) administration of a dose of 4.69 mg/kg in mice at 1000-rad-gamma-radiation for 30 mins; assay type: toxicity, organism-based; design: dose 4.69 mg/kg; conditions: mouse, in vivo; in short: as §2
Mus musculus [15] = assay: Percent survival was determined over a period of 30 days after intraperitoneal administration of a dose of 4.69 mg/kg in mice; assay type: functional; conditions: ip, 720 h; in short: as §1
[16] = Toxic dose was determined after (ip) administration of a dose of 9.4 mg/kg in mice at 1000-rad-gamma-radiation for 30 mins; assay type: toxicity, organism-based; design: dose 9.4 mg/kg; conditions: mouse, in vivo; in short: as §2
Mus musculus [17] = assay: Percent protective effect was determined in mice using 825 rads for 30 min after administration of 120 mg/kg; assay type: functional
Mus musculus [18] = assay: Percent survival was determined over a period of 30 days after intraperitoneal administration of a dose of 2.4 mg/kg in mice; assay type: functional; conditions: ip, 720 h; in short: as §1
[19] = Toxic dose was determined after (ip) administration of a dose of 150 mg/kg in mice at 1000-rad-gamma-radiation for 30 mins; assay type: toxicity, organism-based; design: dose 150 mg/kg; conditions: mouse, in vivo; in short: as §2
Mus musculus [20] = assay: Percent survival was determined over a period of 30 days after intraperitoneal administration of a dose of 75 mg/kg in mice; assay type: functional; conditions: Mus musculus, ip, 720 h; in short: as §1
Mus musculus [21] = assay: Percent survival was determined over a period of 30 days after intraperitoneal administration of a dose of 37.5 mg/kg in mice; assay type: functional; conditions: ip, 720 h; in short: as §1
Mus musculus [22] = assay: Percent survival was determined over a period of 30 days after intraperitoneal administration of a dose of 150 mg/kg in mice; assay type: functional; conditions: ip, 720 h; in short: as §1
Mus musculus [23] = assay: Percent survival was determined over a period of 30 days after intraperitoneal administration of a dose of 300 mg/kg in mice; assay type: functional; conditions: ip, 720 h; in short: as §1
Mus musculus [24] = assay: Percent survival was determined over a period of 30 days after intraperitoneal administration of a dose of 1200 mg/kg in mice; assay type: functional; conditions: ip, 720 h; in short: as §1
[25] = Toxic dose was determined in 10-20% ethanol by ip administration in mice. The radiation protective properties were evaluated for groups of 10 mice exposed to 849-rad-gamma-radiation 30 min after dosing.; assay type: toxicity, organism-based; conditions: mouse, in vivo
Mus musculus [26] = assay: Percent survival was determined over a period of 30 days after intraperitoneal administration of a dose of 600 mg/kg in mice; assay type: functional; conditions: ip, 720 h; in short: as §1
[27] = Toxic dose was determined after (ip) administration of a dose of 1200 mg/kg in mice at 1000-rad-gamma-radiation for 30 mins; assay type: toxicity, organism-based; design: dose 1200 mg/kg; conditions: mouse, in vivo; in short: as §2

| Compound | survival at 4.7 mg/kg (Mus musculus [3]) | survival at 9.4 mg/kg (Mus musculus [6]) | survival at 2.3 mg/kg (Mus musculus [9]) | LD50 at 0.5 h [16] | further results |
| --- | --- | --- | --- | --- | --- |
| N#CC(C(=O)N1CCCC1)=C([S-])[S-].[K+].[K+] | – | – | – | – | Protective effect (Mus musculus [1]): 30%; Protective effect (Mus musculus [2]): 80% |
| CS/C(=C\c1cccc[n+]1C)N1CCOCC1.[I-] | 0% | 0% | – | – | LD50 at 0.5 h [4]: 50 mg/kg; survival at 18.8 mg/kg (Mus musculus [5]): 0% |
| CCCCCCSC(=Cc1cccc[n+]1C)SCCCCCC.[I-] | 0% | – | 0% | – | LD50 at 0.5 h [7]: 5 mg/kg; survival at 1.2 mg/kg (Mus musculus [8]): 0% |
| CCCCSC(=Cc1cccc[n+]1C)SCCCC.[I-] | – | – | 30% | – | survival at 0.6 mg/kg (Mus musculus [10]): 0%; LD50 at 0.5 h [11]: 3 mg/kg; survival at 1.2 mg/kg (Mus musculus [8]): 10% |
| CS/C(=C\c1ccc2ccccc2[n+]1C)N1CCCCC1.[I-] | – | – | – | – | survival at 1.17 mg/kg (Mus musculus [12]): 30%; survival at 2.34 mg/kg (Mus musculus [13]): 70%; LD50 at 0.5 h [14]: 5 mg/kg; survival at 4.69 mg/kg (Mus musculus [15]): 10% |
| CSC(=Cc1cccc(C=C(SC)SC)[n+]1C)SC.[I-] | 10% | 30% | 10% | 25 mg/kg | – |
| CSC(=Cc1c2ccccc2cc[n+]1C)SC.[I-] | 0% | 20% | 0% | 15 mg/kg | – |
| COc1ccc2c(ccc(C=C(SC)SC)[n+]2C)c1.[I-] | 0% | 0% | 0% | 30 mg/kg | – |
| N#CC(C(=O)c1ccccc1)=C([S-])[S-].[K+].[K+] | – | – | – | – | Protective effect (Mus musculus [17]): 17% |
| CS/C(=C\c1ccc2ccccc2[n+]1C)N1CCN(CCCO)CC1.[I-] | 0% | 30% | 0% | > 10 mg/kg | – |
| CCSC(=Cc1cccc[n+]1C)SCC.[I-] | 0% | 20% | – | 20 mg/kg | – |
| CSC(=Cc1cccc(C)[n+]1C)SC.[I-] | 0% | 0% | – | – | LD50 at 0.5 h [4]: 50 mg/kg; survival at 18.8 mg/kg (Mus musculus [5]): 40% |
| CS/C(=C\c1cccc[n+]1C)N1CCCCC1.[I-] | 20% | 80% | – | 25 mg/kg | survival at 2.4 mg/kg (Mus musculus [18]): 30% |
| Cc1ccc2c(ccc(CC(=S)[S-])[n+]2C)c1 | – | – | – | – | LD50 at 0.5 h [19]: 225 mg/kg; survival at 75 mg/kg (Mus musculus [20]): 20%; survival at 37.5 mg/kg (Mus musculus [21]): 10%; survival at 150 mg/kg (Mus musculus [22]): 10% |
| C[n+]1c(CC(=S)[S-])cccc1CC(=S)[S-].[I-].[Na+].[Na+] | – | – | – | – | survival at 300 mg/kg (Mus musculus [23]): 0%; survival at 1200 mg/kg (Mus musculus [24]): 0%; LD50 at 0.5 h [25]: > 600 mg/kg; survival at 600 mg/kg (Mus musculus [26]): 0%; LD50 at 0.5 h [27]: > 600 mg/kg |

— ChEMBL document CHEMBL1123594, “Antiradiation compounds. 20. 1-Methylquinolinium(and pyridinium)-2-dithioacetic acid derivatives” (J Med Chem, 1987)
